# High-throughput results deposited in PubChem by several laboratories.
# Rows were chosen to be rich in hits. Some 2.8% of all compounds tested hit in one or more screens of this group.
# NPY2 pot ag – NPY-Y2 potentiators or agonists, primary screen, cell-based. cells expressing NPY-Y2, potentiator/agonist read-out. Neuropeptide Y receptor type 2 (Homo sapiens), P49146. AID 1359, 2008. 220,000 compounds, 0.45% hits. activation, % at 3.6 µM; in the data active means activation above about 27%;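 further: cells stimulated with NPY near EC25 plus isoproterenol at EC100; 0% = vehicle plus submaximal agonist and 100% = vehicle plus saturating agonist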
# NPY-Y1 PAM-ag – NPY-Y1 receptor potentiators or agonists, primary screen, cell-based; activation, % at 3.6 µM; AID 1304, 2008; Neuropeptide Y receptor type 1 (Homo sapiens), P25929; NPY-Y1 expressing cells, potentiator/agonist activation; 220,000 compounds, 0.37% hits; in the data active means activation above about 33%, passing the limit was not always enough;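 further: cells stimulated with NPY at EC10 then isoproterenol at EC100; 0% = low agonist plus stimulus and 100% = saturating agonist plus stimulus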
# Target sequence (P25929 whole entry, looked up): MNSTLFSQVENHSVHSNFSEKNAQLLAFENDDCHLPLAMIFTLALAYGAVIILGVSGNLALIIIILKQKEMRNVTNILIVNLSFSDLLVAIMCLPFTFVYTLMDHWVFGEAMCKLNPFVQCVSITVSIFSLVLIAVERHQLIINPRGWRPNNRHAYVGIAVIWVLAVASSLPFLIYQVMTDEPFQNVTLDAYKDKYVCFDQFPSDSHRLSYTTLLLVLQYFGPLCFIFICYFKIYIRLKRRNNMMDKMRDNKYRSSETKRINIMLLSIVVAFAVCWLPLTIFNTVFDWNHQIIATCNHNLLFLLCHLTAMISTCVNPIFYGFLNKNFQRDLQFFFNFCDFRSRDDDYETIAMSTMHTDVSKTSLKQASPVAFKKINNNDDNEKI
# EP2 modulator – EP2 receptor modulators, cAMP readout, primary screen, cell-based, HTRF cAMP, PGE2 stimulation. Prostaglandin E2 receptor EP2 subtype (Homo sapiens), P43116. 260,000 compounds, 0.83% hits. induction, % at 25 µM. AID 940, 2007. EP2-expressing cells, cAMP HTRF FRET, PGE2 co-stimulation;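 active means compounds whose cAMP rise, as percent of the full-agonist control response, exceeds 60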;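 further: rat C6 glioma line stably carrying human EP2 under a CMV promoter; the protocol text gives 20 µM as final concentration; 100% = response of wells given 1 µM PGE2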
# PGE2 EP2 inh – human EP2 receptor antagonists, primary screen, TR-FRET cAMP, C6 glioma cells. Prostaglandin E2 receptor EP2 subtype (Homo sapiens), P43116. C6 glioma cells expressing human EP2; cells stimulated with saturating PGE2. inhibition, % at 25 µM. 260,000 compounds, 0.52% hits. AID 1422, 2008;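 active means percent inhibition above 40 after rounding to a whole number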;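 further: rat C6 glioma host cells with rolipram phosphodiesterase inhibitor present; the protocol text gives 20 µM as final concentration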
# NPY-Y1 antag – NPY-Y1 receptor antagonists, primary screen, cell-based. Neuropeptide Y receptor type 1 (Homo sapiens), P25929. HEK293-CNG Y1 cells, membrane potential fluorescence; NPY at EC95, then isoproterenol. inhibition, % at 3.6 µM. 200,000 compounds, 1% hits. AID 1040, 2008;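 active means inhibition above the campaign mean inhibition of all tested compounds plus 3 SD, cut at about 20% in these data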;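 further: 0% = DMSO wells given NPY plus isoproterenol and 100% = isoproterenol alone without NPY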
#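 Material: HEK293 Y1/CNG channel cell line; also added: NPY (25 nM), isoproterenol (1 µM), Ro 20-1724 (25 µM); doses: one concentration, 3.6 µM, in 0.4% DMSO; schedule: compound incubation 1 h at room temperature, readout 45 min post-stimulation; technique: membrane potential fluorescence; measure: fluorescence ratio normalized to % inhibition between controls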
# NPY-Y2 antag – NPY-Y2 receptor antagonists, primary screen, cell-based; inhibition, % at 2.7 µM; AID 793, 2007; Neuropeptide Y receptor type 2 (Homo sapiens), P49146; 140,000 compounds, 0.99% hits; NPY-Y2 expressing cells, antagonist mode; in the data active means inhibition above about 17%;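 further: 0% = vehicle with agonist challenge and 100% = reference antagonist with challenge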
# NPY-Y1 antag ct – NPY-Y1 receptor antagonists, selectivity check, counter-screen for NPY-Y2 antagonist project, cell-based | cell-based NPY-Y1 antagonism counterscreen | 710 compounds, 19% hits | inhibition, % at 3.6 µM | shares compounds with NPY-Y2 antag; in the data active means inhibition above about 20%;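 further: cells challenged with NPY then isoproterenol with cAMP sensed through a CNG channel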
# NPY2 antag conf – NPY-Y2 receptor antagonists, retest of hits, confirmation, HEK293-CNG cells, membrane potential fluorescence, triplicate | 710 compounds, 32% hits | shares compounds with NPY-Y2 antag | HEK293 NPY-Y2 CNG channel | inhibition, % at 2.8 µM | AID 1257, 2008;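 active means mean inhibition of triplicate wells above the hit cutoff set in the primary screen, cut at about 17% in these data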;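 further: 0% = DMSO with NPY challenge and 100% = BIIE0246 high control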
# Active calls of the source: *; . = no result shown.
SMILES,NPY2 pot ag,NPY-Y1 PAM-ag,EP2 modulator,PGE2 EP2 inh,NPY-Y1 antag,NPY-Y2 antag,NPY-Y1 antag ct,NPY2 antag conf
C=C(C)Cn1c(Sc2ccccc2)nc2c1c(=O)[nH]c(=O)n2C,.,.,21,7,.,.,.,.
CN(C)CCCN1c2ccc3ccccc3c2Sc2cccc(Cl)c21,.,.,-20,49*,.,.,.,.
COc1cc([N+](=O)[O-])ccc1NC(=O)CCCOc1ccccc1,-28,-33,-16,.,7,22*,7,10
CC(C)c1ccc(C2NC(=O)C(O)=C2C(=O)c2cccs2)cc1 (stereo not drawn),.,.,8,16,.,.,.,.
O=C(COc1ccc(Cl)cc1Cl)Nc1nnc(C2=COCCO2)o1,-24,-17,-8,4,7,.,.,.
COc1cccc(-c2cc(C(=O)N3CCCc4ccccc43)no2)c1,0,-25,0,-1,17,19*,17,9
CCN1CCCc2cc(CN3CCc4c(nc(N5CCOCC5)[nH]c4=O)C3)ccc21,.,.,-39,.,.,.,.,.
Cc1ccc(/C=C/C(=O)c2cccs2)c(C)c1,.,.,0,11,.,.,.,.
COP(=O)(OC)C(Nc1ccc([N+](=O)[O-])cc1)c1ccccc1 (stereo not drawn),-7,18,20,11,.,.,.,.
O=C(c1ccccc1)N(Cc1cccnc1)C1(C(=O)Nc2ccccc2)CCCCC1,-2,7,32,4,2,19*,4,5
COc1ccccc1NC(=O)c1ccc(-c2ccc(Br)cc2)o1,-43,-86,60,24,19,21*,21*,43*
CC(=O)Nc1ccc(NC(=O)CSc2nc3ccccc3o2)cc1,-4,-5,-9,5,3,2,.,.
COc1ccccc1OCc1nc(C#N)c(N2CC(C)CC(C)C2)o1 (stereo not drawn),-3,-37,7,.,15,18*,10,6
O=C(OCC1CC(c2ccccc2)=NO1)c1ccc(Br)cc1 (stereo not drawn),6,-2,11,11,2,18*,13,14
O=C(NC1CCCCC1)C(c1ccc2ncccc2c1)N(Cc1ccc(F)cc1)C(=O)c1cccs1 (stereo not drawn),-12,-33,26,18,19,31*,12,9
Cc1oc(C(C)(C)C)cc1C(=O)Nc1cccc(/C=C\C(=O)O)c1,8,13,-55,17,-2,2,.,.
O=C(N/N=C/c1ccco1)c1ccccc1OCc1ccc(Br)cc1,-47,-59,26,9,16,33*,20,20*
Clc1ccc(OCCSc2nnnn2C2CCCCC2)cc1,1,-11,-11,5,16,22*,17,21*
CCOC(=O)C1(CCOc2ccccc2)CCN(Cc2cccn2-c2cccnc2)CC1,-9,13,15,7,4,.,.,.
Cc1cc(-c2cncnc2C2CCCN(Cc3cscn3)C2)on1 (stereo not drawn),.,.,-8,.,.,.,.,.
CC1CCCN(C(=O)Cc2cn(Cc3cccc(Cl)c3)c3ccccc23)C1 (stereo not drawn),-22,-5,40,7,10,17*,5,5
Cc1ccc(N=C(NOC(=O)c2ccccc2)c2nonc2N)c(C)c1,-23,-2,-7,-1,9,25*,7,4
CC(C)c1ccc(NC(=O)c2snc3ccc(Cl)cc23)cc1,-4,-3,15,5,6,26*,9,10
O=C(Nc1cccc(Br)c1)c1cccnc1,.,.,-56,7,.,.,.,.
O=C(Nc1cccc(Br)c1)c1cc2cc(Br)ccc2oc1=O,.,.,-6,8,.,.,.,.
SMILES,NPY2 pot ag,NPY-Y1 PAM-ag,EP2 modulator,PGE2 EP2 inh,NPY-Y1 antag,NPY-Y2 antag,NPY-Y1 antag ct,NPY2 antag conf
Cc1ccc(N2C(=O)c3ccccc3C2C(=O)c2cc(C)ccc2O)cc1 (stereo not drawn),18,9,17,9,-2,27*,35*,38*
CCOc1cccc(Nc2cc3n(c(=O)n2)CCc2cc(OC)c(OC)cc2-3)c1,-23,-37,6,5,14,18*,38*,65*
CCOC(=O)Cn1nnnc1CN(Cc1ccccc1)Cc1cc2cc(C)ccc2[nH]c1=O,.,.,12,4,.,.,.,.
CN1C(CC(=O)Nc2ccc(Cl)cc2Cl)c2ccccc2CC1(C)C (stereo not drawn),-8,14,61*,8,.,.,.,.
CCCn1c(=O)c2ccccc2n2c(SCc3cc(=O)oc4ccc5ccccc5c34)nnc12,0,-15,9,9,9,2,.,.
Cc1scc(NS(=O)(=O)c2ccc3c(c2)sc(=O)n3C)c1C,.,.,-91,7,.,.,.,.
CC(C)NCC(O)COc1ccc(COCCOC(C)C)cc1 (stereo not drawn),.,.,.,11,.,.,.,.
Cc1ccc(CNC(=O)c2cn(C3CCCCC3)c(=O)c3c2c2ccccc2n3C)o1,-3,-6,34,20,3,20*,5,4
Cc1cc2c(cc1C)N(C(=O)CSc1ncn(C)n1)C(C)(C)c1ssc(=S)c1-2,.,.,-2,1,.,.,.,.
Cc1cccc(N2CC(C(=O)OCC(=O)c3ccc(OC(=O)c4cccs4)cc3)CC2=O)c1C (stereo not drawn),-14,-19,-21,120*,-6,2,.,.
COc1ccc(NC(=O)c2n[nH]c(=O)c3ccccc23)cc1S(=O)(=O)N1CCCCC1,-9,-18,-1,11,4,27*,15,19*
NS(=O)(=O)c1ccc(-c2ccc(/C=C3\C(=O)Nc4cc(Cl)ccc43)o2)cc1,8,4,-44,7,-2,.,.,.
COC(=O)C1=C(C)NC(=O)NC1c1ccccc1OCC(N)=O (stereo not drawn),.,.,-7,9,.,.,.,.
CCCOC(=O)Cc1n[nH]c(=O)[nH]c1=O,8,4,-1,10,7,-2,.,.
